A selection: hits, their analogues and other compounds. The true share with any hit is near 2.4%.
GASC-1 inh: blocks human GASC-1 demethylase activity. GST-JMJD2C(1-420) H3K9me3 demethylation, DELFIA europium. inhibition, % at 2.35 µM. 330,000 tested, 0.069% active;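 active = more than half of a compound's replicate wells show inhibition beyond 50%, single wells judged on their own value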;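 note: signal counts dimethyl H3K9 product captured on neutravidin plate; 0% = median of DMSO wells and 100% = 0.3 times that DMSO median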
Cardio protect: protects H9c2 cardiomyocytes from peroxide injury. protection from H2O2 cell death, % at 20 µM. H2O2 injury protection, ATPLite, 2 h. AID 588492. 360,000 tested, 0.63% active;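 active = compounds giving at least 50% protection of heart cells from peroxide-induced death in the single-dose screen, raw or plate-pattern-corrected value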;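 note: 0% = DMSO wells with peroxide and 100% = DMSO wells without peroxide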
p-CIP stab down: compounds decreasing mouse p/CIP protein stability; Q05BA5; F442A p/CIP-EGFP cells, EGFP fluorescence, 16 h; decrease of EGFP signal, % at 10 µM; 290,000 tested, 0.01% active; AID 1984;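 active = EGFP signal decrease of at least 30% at 10 µM or well 3 SD below plate mean, unless failing retest; inactive = the rest, including hits failing retest or dose response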
PP5 primary: inhibitors of human protein phosphatase 5 (PP5). P53041. purified PP5c, OMFP substrate fluorescence. inhibition, % at 6.7 µM. 320,000 tested, 0.18% active. AID 1987;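 active = inhibition above the campaign's mean inhibition across all tested compounds plus 3 SD, cut at about 9.5% in these data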;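 note: 0% = DMSO only and 100% = 100 µM cantharidin control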
T cruzi repl: T. cruzi replication inhibition; T. cruzi beta-gal in NIH3T3, luminescence, 90 h; inhibition, % (test concentration not listed); 300,000 tested, 1.4% active;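 active = mean inhibition across valid replicates above about 55%, limit read from the data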;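 note: signal also drops with host cell toxicity which is not excluded here; 0% = plate median of DMSO wells and 100% = zero luminescence signal; higher percent means less beta-gal luminescence so fewer parasites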
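compound dosing = single 50 nL compound addition per well in DMSO | material = NIH/3T3 host cells with β-galactosidase reporter T. cruzi | input = 5,000 host fibroblasts per well | timing = ≥90 h infection period, 3 h prior cell attachment | read-out basis = percent inhibition of parasite-derived β-gal signal | detection = GalScreen β-gal luminescence, detergent lysis, 60 min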
CTSL1 counter: cathepsin L1 inhibition, PFM18AAP counter-screen | 300,000 tested, 0.49% active | recombinant F. hepatica cathepsin L1, Z-Leu-Arg-MCA fluorescence | inhibition, % at 5.96 µM | AID 1906;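 active = inhibition above the mean of all tested compounds plus 3 SD, set per screening campaign, cut at about 17% in these data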;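 note: 0% = plate median of test compound wells and 100% = 1 µM Z-Phe-Ala-diazomethylketone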
Active calls of the source: *; ? = inconclusive; · = no result shown.

SMILES	GASC-1 inh	Cardio protect	p-CIP stab down	PP5 primary	T cruzi repl	CTSL1 counter
Cc1ccc(-c2nn(-c3ccccc3)cc2NC(=O)CCl)cc1	0	-27	9	4	-28	82*
CCN(CCO)c1nc(SC)nc2c1sc1nc(-c3ccco3)c3c(c12)CCC3	2	-2	-4	2	-12	18*
Cc1[nH]c2ccccc2c1/C=N/NC(=O)c1ccccc1	6	3	-1	1	2	2
COc1ccc(C(=O)CCN2CCN(c3ccccc3F)CC2)cc1	-5	-22	-7	-2	63*	-1
CCOc1ccc(CCN2C(=S)N([C@@H](CC(C)C)CN3CCCC3CN3C(=S)NC[C@@H]3CC(C)C)C[C@@H]2Cc2ccccc2)cc1 (stereo partly drawn)	·	0	·	·	·	·
O=C(NC1CCN(Cc2ccccc2)CC1)C1CCN(S(=O)(=O)c2ccccc2)CC1	-23	-4	-26	0	57*	-2
Oc1ccc(Br)cc1CNc1cccc2cccnc12	2	-11	-10	1	5	-4
NC(=O)c1sc2nc3c(c(-c4ccco4)c2c1N)CCC3	-38	13	-17	2	3	0
COc1ccc(OCC(=O)N/N=C/c2cccc3cccnc23)cc1	1	68*	-6	1	6	3
Cc1sc(NC(=O)c2ccco2)c(C(c2ccccc2)N2CCC(C)CC2)c1C (stereo not drawn)	1	-7	-9	4	72*	-3
O=C(CCl)Nc1cccc(S(=O)(=O)N2CCCCCC2)c1	-5	-10	-4	2	8	78*
O=C(N/N=C/c1ccccc1OCc1ccccc1Cl)c1cccnc1	-4	28	10	3	4	7
Cc1ccc(N2CCOCC2)c2c1C(=O)c1ccccc1C2=O	1	1	-3	2	-18	-1
Clc1ccccc1OCCCCn1ccnc1	-5	2	-3	1	63*	3
Cc1ccc(NCc2ccc(O)c3ncccc23)cc1C	0	63*	-24	2	19	-3
CCCCCN(C(=O)CCC(=O)OC(C)C(=O)Nc1cccc(C#N)c1)c1c(N)n(CCCC)c(=O)[nH]c1=O (stereo not drawn)	2	-4	·	-2	-8	10
COc1ccc(/C=C/C2=CCN(Cc3ccc(OC)cc3)CC2)cc1	0	-10	-7	2	58*	6
Cc1cc(Cl)cc(C)c1OCCCCn1ccnc1	-1	-2	-4	-2	?	0
Cc1ccc(CS(=O)(=O)c2ncc(Cl)c(C(=O)Nc3ccc(OC(F)F)cc3)n2)cc1	-21	-17	-14	-1	-22	-1
CCCc1nc(SCC(=O)Nc2nnc(CC)s2)c2c(=O)n(C)c(=O)n(C)c2n1	5	-10	-40	3	-34	0
CC(C)CCSc1nc(N)c(C#N)cc1C#N	-5	-3	-13	3	67*	-1
CCOc1cc(/C=C(\C#N)C(=O)Nc2ccccc2[N+](=O)[O-])ccc1OCc1cccc2ccccc12	·	·	30*	·	·	·
COc1ccc(Cl)cc1NC(=O)CSc1nc2[nH]ncc2c(=O)[nH]1	·	6	·	·	·	·
CC1=C(C(=O)Nc2ccccc2)C(c2ccc(C)cc2)N=C(Nc2nc3ccccc3o2)N1 (stereo not drawn)	127	13	8	-2	57*	2
CC1(C(=O)NS(=O)(=O)Cc2ccccc2C(F)(F)F)CCN1C(=O)c1cccc(F)c1 (stereo not drawn)	·	0	·	·	·	·
Cc1ccc(CS(=O)Cc2ccc(C(=O)N3CCN(c4ccccn4)CC3)o2)cc1 (stereo not drawn)	1	9	-1	2	-4	-3
Cc1nnn(-c2nonc2N)c1C(=O)N/N=C/c1ccccc1O	-1	54*	0	2	-4	-2
CC(C)C[C@H](NC(=O)C1CC(=O)N(c2ccc3c(c2)OCO3)C1)C(=O)NCc1ccco1 (stereo partly drawn)	?	0	2	1	4	27*
Fc1ccc(Nc2nc(-c3ccncc3)cs2)cc1	-5	-15	11	3	47	-7
